ChEMBL document CHEMBL5058577, “EUbOPEN Chemogenomics Library 2 (Multiplex)” (2022)

Test system: Fibroblast
Experiment: Multiplex assay against human fibroblast
Type: toxicity, cell-based
Summary of the method: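 Values for tubulin, mitochondrial-mass and membrane-permeability phenotypes are per cents of cells with healthy nuclei. These cells were identified by CellPathfinder machine-learning gating of live cells that had been stained at seeding with Hoechst33342, BioTracker Green Microtubule Cytoskeleton Dye, MitoTracker Red and Annexin V Alexa Fluor 680 and imaged on a CQ1 microscope at 37°C and 5% CO2 after compound addition. The gating first set Hoechst high-intensity objects apart from normal cells, then split normal cells into healthy, pyknosed or fragmented nuclei, and pyknosed cells into mitotic or apoptotic.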

[1] = 12 h, 1 µM, compound concentration 1 uM, replicate 1
[2] = 12 h, 1 µM, compound concentration 1 uM, replicate 2
[3] = 12 h, 10 µM, compound concentration 10 uM, replicate 1
[4] = 12 h, 10 µM, compound concentration 10 uM, replicate 2
[5] = 24 h, 1 µM, compound concentration 1 uM, replicate 1
[6] = 24 h, 1 µM, compound concentration 1 uM, replicate 2
[7] = 24 h, 10 µM, compound concentration 10 uM, replicate 1
[8] = 24 h, 10 µM, compound concentration 10 uM, replicate 2
[9] = 48 h, 1 µM, compound concentration 1 uM, replicate 1
[10] = 48 h, 1 µM, compound concentration 1 uM, replicate 2
[11] = 48 h, 10 µM, compound concentration 10 uM, replicate 1
[12] = 48 h, 10 µM, compound concentration 10 uM, replicate 2

N#Cc1c(Oc2cccc(OS(=O)(=O)CCCC(F)(F)F)c2)cccc1C(F)(F)F was tested, and the “Population Apoptotic (%)” value [1] was 51%, the “Population Fragmented Nuclei (%)” value [1] was 13% and the “Population Healthy Nuclei (%)” value [1] was 63%. The “Population Hoechst High Intensity Objects (%)” value [1] was 2%, the “Population Membrane Permeable-Phenotype (%)” value [1] was 1% and the “Population Mitochondria Different-Phenotype (%)” value [1] was 7%. The “Population Mitotic Cells (%)” value [1] was 48%, the “Population Normal (%)” value [1] was 97% and the “Population Pyknosed Nuclei (%)” value [1] was 23%. For the same compound, the “Population Tubulin-Different-Phenotype (%)” value [1] was 38%, the “Total Cell Count” value [1] was 146 and the “Population Apoptotic (%)” value [2] was 38%. The “Population Fragmented Nuclei (%)” value [2] was 27%, the “Population Healthy Nuclei (%)” value [2] was 48% and the “Population Hoechst High Intensity Objects (%)” value [2] was 7%. For the same compound, the “Population Membrane Permeable-Phenotype (%)” value [2] was 9%, the “Population Mitotic Cells (%)” value [2] was 61% and the “Population Normal (%)” value [2] was 92%. The “Population Pyknosed Nuclei (%)” value [2] was 24%, the “Population Tubulin-Different-Phenotype (%)” value [2] was 59% and the “Total Cell Count” value [2] was 148. The “Population Apoptotic (%)” value [3] was 31%, the “Population Fragmented Nuclei (%)” value [3] was 14% and the “Population Healthy Nuclei (%)” value [3] was 59%. The “Population Hoechst High Intensity Objects (%)” value [3] was 6%, the “Population Membrane Permeable-Phenotype (%)” value [3] was 1% and the “Population Mitochondria Different-Phenotype (%)” value [3] was 7%. For the same compound, the “Population Mitotic Cells (%)” value [3] was 68%, the “Population Normal (%)” value [3] was 93% and the “Population Pyknosed Nuclei (%)” value [3] was 26%. The “Population Tubulin-Different-Phenotype (%)” value [3] was 36%, the “Total Cell Count” value [3] was 180 and the “Population Apoptotic (%)” value [4] was 66%. The “Population Fragmented Nuclei (%)” value [4] was 42%, the “Population Healthy Nuclei (%)” value [4] was 22% and the “Population Hoechst High Intensity Objects (%)” value [4] was 7%. The “Population Membrane Permeable-Phenotype (%)” value [4] was 13%, the “Population Mitochondria Different-Phenotype (%)” value [4] was 3% and the “Population Mitotic Cells (%)” value [4] was 33%. The “Population Normal (%)” value [4] was 92%, the “Population Pyknosed Nuclei (%)” value [4] was 35% and the “Population Tubulin-Different-Phenotype (%)” value [4] was 75%. For the same compound, the “Total Cell Count” value [4] was 138, the “Population Apoptotic (%)” value [5] was 50% and the “Population Fragmented Nuclei (%)” value [5] was 20%. For the same compound, the “Population Healthy Nuclei (%)” value [5] was 62%, the “Population Hoechst High Intensity Objects (%)” value [5] was 6% and the “Population Membrane Permeable-Phenotype (%)” value [5] was 1%. The “Population Mitochondria Different-Phenotype (%)” value [5] was 4%, the “Population Mitotic Cells (%)” value [5] was 50% and the “Population Normal (%)” value [5] was 93%. The “Population Pyknosed Nuclei (%)” value [5] was 17%, the “Population Tubulin-Different-Phenotype (%)” value [5] was 45% and the “Total Cell Count” value [5] was 148. For the same compound, the “Population Apoptotic (%)” value [6] was 54%, the “Population Fragmented Nuclei (%)” value [6] was 33% and the “Population Healthy Nuclei (%)” value [6] was 50%. The “Population Hoechst High Intensity Objects (%)” value [6] was 3%, the “Population Membrane Permeable-Phenotype (%)” value [6] was 5% and the “Population Mitochondria Different-Phenotype (%)” value [6] was 5%. The “Population Mitotic Cells (%)” value [6] was 45%, the “Population Normal (%)” value [6] was 96% and the “Population Pyknosed Nuclei (%)” value [6] was 16%. For the same compound, the “Population Tubulin-Different-Phenotype (%)” value [6] was 57%, the “Total Cell Count” value [6] was 147 and the “Population Apoptotic (%)” value [7] was 44%. The “Population Fragmented Nuclei (%)” value [7] was 13%, the “Population Healthy Nuclei (%)” value [7] was 59% and the “Population Hoechst High Intensity Objects (%)” value [7] was 5%. The “Population Membrane Permeable-Phenotype (%)” value [7] was 4%, the “Population Mitochondria Different-Phenotype (%)” value [7] was 12% and the “Population Mitotic Cells (%)” value [7] was 55%. The “Population Normal (%)” value [7] was 94%, the “Population Pyknosed Nuclei (%)” value [7] was 27% and the “Population Tubulin-Different-Phenotype (%)” value [7] was 43%. The “Total Cell Count” value [7] was 174, the “Population Apoptotic (%)” value [8] was 61% and the “Population Fragmented Nuclei (%)” value [8] was 40%. For the same compound, the “Population Healthy Nuclei (%)” value [8] was 23%, the “Population Hoechst High Intensity Objects (%)” value [8] was 8% and the “Population Membrane Permeable-Phenotype (%)” value [8] was 18%. For the same compound, the “Population Mitochondria Different-Phenotype (%)” value [8] was 22%, the “Population Mitotic Cells (%)” value [8] was 38% and the “Population Normal (%)” value [8] was 91%. For the same compound, the “Population Pyknosed Nuclei (%)” value [8] was 36%, the “Population Tubulin-Different-Phenotype (%)” value [8] was 77% and the “Total Cell Count” value [8] was 127. The “Population Apoptotic (%)” value [9] was 60%, the “Population Fragmented Nuclei (%)” value [9] was 18% and the “Population Healthy Nuclei (%)” value [9] was 66%. For the same compound, the “Population Hoechst High Intensity Objects (%)” value [9] was 7%, the “Population Membrane Permeable-Phenotype (%)” value [9] was 1% and the “Population Mitochondria Different-Phenotype (%)” value [9] was 5%. For the same compound, the “Population Mitotic Cells (%)” value [9] was 40%, the “Population Normal (%)” value [9] was 92% and the “Population Pyknosed Nuclei (%)” value [9] was 14%. The “Population Tubulin-Different-Phenotype (%)” value [9] was 42%, the “Total Cell Count” value [9] was 145 and the “Population Apoptotic (%)” value [10] was 38%. For the same compound, the “Population Fragmented Nuclei (%)” value [10] was 26%, the “Population Healthy Nuclei (%)” value [10] was 59% and the “Population Hoechst High Intensity Objects (%)” value [10] was 5%. For the same compound, the “Population Membrane Permeable-Phenotype (%)” value [10] was 13%, the “Population Mitochondria Different-Phenotype (%)” value [10] was 2% and the “Population Mitotic Cells (%)” value [10] was 61%. For the same compound, the “Population Normal (%)” value [10] was 94%, the “Population Tubulin-Different-Phenotype (%)” value [10] was 56% and the “Total Cell Count” value [10] was 133. The “Population Apoptotic (%)” value [11] was 52%, the “Population Fragmented Nuclei (%)” value [11] was 20% and the “Population Healthy Nuclei (%)” value [11] was 54%. The “Population Hoechst High Intensity Objects (%)” value [11] was 9%, the “Population Membrane Permeable-Phenotype (%)” value [11] was 2% and the “Population Mitochondria Different-Phenotype (%)” value [11] was 12%. The “Population Mitotic Cells (%)” value [11] was 47%, the “Population Normal (%)” value [11] was 90% and the “Population Pyknosed Nuclei (%)” value [11] was 24%. For the same compound, the “Population Tubulin-Different-Phenotype (%)” value [11] was 47%, the “Total Cell Count” value [11] was 172 and the “Population Apoptotic (%)” value [12] was 59%. For the same compound, the “Population Fragmented Nuclei (%)” value [12] was 43%, the “Population Healthy Nuclei (%)” value [12] was 31% and the “Population Hoechst High Intensity Objects (%)” value [12] was 2%. The “Population Membrane Permeable-Phenotype (%)” value [12] was 23%, the “Population Mitochondria Different-Phenotype (%)” value [12] was 15% and the “Population Mitotic Cells (%)” value [12] was 40%. For the same compound, the “Population Normal (%)” value [12] was 97%, the “Population Pyknosed Nuclei (%)” value [12] was 25% and the “Population Tubulin-Different-Phenotype (%)” value [12] was 89%. For the same compound, the “Total Cell Count” value [12] was 150.
